Measured values taken from ChEMBL document CHEMBL1131115, “Strategies to target kyotorphin analogues to the brain” (1998).
Where a SMILES comes first, the peptide text is derived from it.

Species: Rattus norvegicus
Assay: Compound was evaluated for brain targeted delivery system by Tail flick latency as an index of spinal cord mediated analgesia in rats
Format: functional
Outline: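 Male Sprague-Dawley rats, 250-300 g, housed singly at ~25 °C. Compounds in 0.2 mL propylene glycol:DMSO (2:1) given iv via tail vein, 0.0223 mmol/kg (equivalent to 7.5 mg/kg kyotorphin); dose-response range 0.0030-0.0223 mmol/kg. Tail-flick meter, beam set for 7-8 s baseline latency. Baseline 10 min pre-dose, then 15 min to 6 h. Six rats per group; mean ± SE, ANOVA.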

Q: With CC(C)CCCC(C)C1CCC2C3CC=C4CC(OC(=O)C(CCCC[n+]5cccc(C(N)=O)c5)NC(=O)C(N)Cc5ccc(O)cc5)CCC4(C)C3CCC12C (configuration not stated) as the compound, how does the Latency time read?
A: 17 s

Q: For CC(C)CCCC(C)C1CCC2C3CC=C4CC(OC(=O)C(CCCCN5C=CCC(C(N)=O)=C5)NC(=O)C(Cc5ccc(O)cc5)NC(=O)OC(C)(C)C)CCC4(C)C3CCC12C (configuration not stated), which Latency time is on record?
A: 26 s

Q: For CC(C)CCCC(C)C1CCC2C3CC=C4CC(OC(=O)C(CCCC[n+]5cccc(C(N)=O)c5)NC(=O)[C@H](Cc5ccc(O)cc5)NC(=O)OC(C)(C)C)CCC4(C)C3CCC12C (some centres not stated), which Latency time is on record?
A: 10 s

Q: NC(=O)C1=CN(CCCC[C@H](NC(=O)[C@@H](N)Cc2ccc(O)cc2)C(=O)O)C=CC1 was tested. Which Latency time did it give?
A: 10 s

Q: CC(C)CCCC(C)C1CCC2C3CC=C4CC(OC(=O)C(CCCCN)NC(=O)[C@H](Cc5ccc(O)cc5)NC(=O)OC(C)(C)C)CCC4(C)C3CCC12C (some centres not stated) was tested. Which Latency time did it give?
A: 10 s

Q: For NCCCC[C@H](NC(=O)[C@@H](N)Cc1ccc(O)cc1)C(=O)O (H-Tyr-Lys-OH), which Latency time is on record?
A: 11 s

Q: With NC(N)=NCCC[C@H](NC(=O)[C@@H](N)Cc1ccc(O)cc1)C(=O)O [KYOTORPHIN] as the compound, how does the Latency time read?
A: 11 s
